This note sets out measurements from PubChem BioAssay.

Calls of active or inactive are those of the source.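 Rule for the calls, unless noted: active = viability at or below 10% of carrier control in both of two separate runs; inconclusive = viability at or below 10% in only one of the two runs; inactive = the rest.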

The nature of experiment [1]: Her2 expression decrease, cell viability multiplex – SKBR3 breast tumor cells, AlphaScreen, ATP viability, primary screen (AID 461;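 active = Her2 level under about 52% in both replicate screens, with viability over 70% of control, limit read from the data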;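 for Her2 level: lower value means less Her2 protein in the cells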;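 for viability: percent of carrier control wells set as 100% viability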). To be noted: SKBR3 Her2 protein level, 18-24 h, measured here: SKBR3 viability, ATP luminescence, at 10 µM.
The target of experiment [2] is Receptor tyrosine-protein kinase erbB-2 (Homo sapiens) (UniProt P04626). The description is as above. The following applies: 18-24 h, at 10 µM, stronger effect = lower value.
Experiment [3] can be described thus: reduced viability of SK-BR-3 breast cancer cells – cell-based, 24 h, human, pilot screen (AID 572).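 Note: compound exposure lasted between 18 and 24 h rather than exactly 24 h; 100% = carrier-treated control wells.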 The following applies: SK-BR-3 viability, CellTiter-Glo luminescence, at 10 µM, stronger effect = lower value.
Experiment [4] can be described thus: HUVEC growth inhibition – cell-based, human, primary screen (AID 575;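 active = viability at or below 30% in both replicate assays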;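 note: 100% = median of untreated cell wells with 0.1% DMSO on each plate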). To be noted: HUVEC proliferation, CellTiter-Glo luminescence, 72 h; at 10 µM; stronger effect = lower value. The method in brief: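 Assay system: primary human umbilical vein endothelial cells / Buffer or medium: endothelial basal medium with 2% FBS plus growth supplements / Compound dosing: one dose, 10 µM final, 0.1% DMSO / Timing: 72 h treatment at 37 °C / Signal: CTG luminescence / Benchmarks: 32 DMSO-only cell-control wells (high), 32 MePR drug-control wells (low) per plate / Plate: collagen-coated 384-well format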

A short description of experiment [5]: H69AR cell proliferation blockers – human, duplicate replicates, primary screen (AID 580;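 active = viability at or under a set limit in both replicates, limit being median viability minus 3 SD, cut at about 48% in these data, passing the limit was not always enough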;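 note: 100% = mean luminescence of untreated wells and 0% = no signal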). The following applies: H69AR lung tumor cells viability, ATP luminescence, 72 h; at 10 µM; stronger effect = lower value.
Experiment [6] is described as follows: MRP1 drug-resistance reversers in H69AR cells – cell-based, doxorubicin co-treatment, pilot screen (AID 601;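 active = viability loss from added drug above about 55%, and viability with drug at most 40%, in both replicates, limit read from the data, passing the limit was not always enough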). To be noted: CellTiter-Glo, 72 h, at 10 µM; for differential viability (reversal): stronger effect = higher value.
Experiment [7] is described as follows: yeast transport mutant growth inhibition pilot in 384-well plates, post-Golgi transport modulator project (AID 636; in the data active = inhibition above about 31%). The following applies: absorbance 615 nm, about 18 h, stronger effect = higher value.
Experiment [8] in a line: growth suppression of yeast trafficking mutant, preliminary HTS, modulators of trafficking downstream of Golgi apparatus project, 1536-format plate, OD 615 nm (AID 637; in the data active = inhibition above about 30%). To be noted: yeast transport mutant growth, absorbance 615 nm, 18 h; stronger effect = higher value.
The mark [9] stands for this setting: H69AR cells + 2 uM doxorubicin, measured here: viability with 2 uM doxorubicin, stronger effect = lower value.
Setting [10] is: H69AR cells, compound alone cytotoxicity.

Chain of Receptor tyrosine-protein kinase erbB-2 (Homo sapiens) (P04626 whole entry, looked up): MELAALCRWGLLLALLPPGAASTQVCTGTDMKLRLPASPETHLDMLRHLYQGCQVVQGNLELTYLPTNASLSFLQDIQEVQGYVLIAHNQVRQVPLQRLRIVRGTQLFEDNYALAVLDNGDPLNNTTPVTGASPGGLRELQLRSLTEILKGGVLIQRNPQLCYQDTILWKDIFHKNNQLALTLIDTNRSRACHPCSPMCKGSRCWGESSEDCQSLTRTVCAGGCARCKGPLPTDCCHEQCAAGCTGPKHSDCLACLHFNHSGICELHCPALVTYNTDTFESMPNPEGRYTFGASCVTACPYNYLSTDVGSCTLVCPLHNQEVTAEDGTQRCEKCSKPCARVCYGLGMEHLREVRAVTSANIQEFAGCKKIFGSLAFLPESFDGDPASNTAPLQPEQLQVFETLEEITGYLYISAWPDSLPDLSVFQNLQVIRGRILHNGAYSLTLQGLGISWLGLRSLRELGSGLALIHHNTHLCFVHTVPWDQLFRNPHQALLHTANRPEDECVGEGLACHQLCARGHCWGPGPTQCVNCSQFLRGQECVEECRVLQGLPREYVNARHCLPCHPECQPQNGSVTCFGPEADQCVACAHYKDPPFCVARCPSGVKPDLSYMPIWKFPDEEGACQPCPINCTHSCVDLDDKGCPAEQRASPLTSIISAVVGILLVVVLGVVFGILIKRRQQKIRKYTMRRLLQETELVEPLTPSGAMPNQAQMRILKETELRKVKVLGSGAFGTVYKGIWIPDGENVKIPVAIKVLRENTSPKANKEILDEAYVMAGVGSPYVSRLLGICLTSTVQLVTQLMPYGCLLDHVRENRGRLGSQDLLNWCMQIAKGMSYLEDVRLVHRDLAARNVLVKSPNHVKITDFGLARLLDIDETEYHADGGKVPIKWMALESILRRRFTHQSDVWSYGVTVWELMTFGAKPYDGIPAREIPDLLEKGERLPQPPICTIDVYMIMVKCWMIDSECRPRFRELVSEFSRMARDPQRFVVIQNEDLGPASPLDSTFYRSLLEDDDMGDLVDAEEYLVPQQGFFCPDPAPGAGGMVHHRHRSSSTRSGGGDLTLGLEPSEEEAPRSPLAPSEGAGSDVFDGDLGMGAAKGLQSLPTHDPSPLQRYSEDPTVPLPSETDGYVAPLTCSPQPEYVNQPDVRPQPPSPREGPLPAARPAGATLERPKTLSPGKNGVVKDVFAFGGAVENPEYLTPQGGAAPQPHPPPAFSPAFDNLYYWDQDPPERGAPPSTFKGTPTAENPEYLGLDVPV

Turning to `Cn1c(SCC(=O)Nc2ccc3c(c2)OCO3)nnc1-c1cnccn1`, the viability is 106% in experiment [1]; 106% (inactive) in experiment [3]; 93.5% (inactive) in experiment [4]; 94.6% (inactive) in experiment [5]; 88.1% in experiment [6] (setting [9]); 94.6% in experiment [6] (setting [10]). Moreover, the Her2 level in experiment [2] was 82.5% (inactive). For the same molecule, the differential viability (reversal) in experiment [6] (H69AR cells + 2 uM doxorubicin) was 6.5% (inactive). In addition, the inhibition was -6.05% (inactive) in experiment [7] and 2.33% (inactive) in experiment [8].

`CC1C(O)=C(c2nc3ccccc3[nH]2)C(=N)N1c1ccccc1` (stereo not given): the viability in experiment [1] was 110%; in experiment [3], 110% (inactive); in experiment [4], 50.5% (inactive); in experiment [5] it was 16% (active); in experiment [6] (setting [9]), 55%; in experiment [6] (setting [10]), 16%. In experiment [2], the Her2 level is 83% (inactive). Besides, in experiment [6] (H69AR cells + 2 uM doxorubicin), the differential viability (reversal) is -39% (inactive). The inhibition in experiment [7] is -6.71% (inactive); in experiment [8] it was -10.6% (inactive).

On to `COc1ccccc1-c1nnc2sc(-c3ccc(N(C)C)cc3)nn12`, for which the viability in experiment [1] is 79.5%; in experiment [3], 79.5% (inactive); in experiment [4] it was 34.5% (inactive); in experiment [5], 23.9% (active); in experiment [6] (setting [9]) it was 39.1%; in experiment [6] (setting [10]), 23.9%. The Her2 level in experiment [2] was 64% (inactive). In addition, in experiment [6] (H69AR cells + 2 uM doxorubicin), the differential viability (reversal) is -15.2% (inactive). Besides, the results for the inhibition in experiment [7] and in experiment [8] were -1.05% (inactive) and 1.09% (inactive), respectively.

As for `CCOc1cc(C)c(Cl)cc1S(=O)(=O)N(C)C`, the viability was 106% in experiment [1]; 106% (inactive) in experiment [3]; 103% (inactive) in experiment [4]; 95.4% (inactive) in experiment [5]; 86.6% in experiment [6] (setting [9]); 95.4% in experiment [6] (setting [10]). In addition, the Her2 level in experiment [2] is 90.5% (inactive). In addition, the differential viability (reversal) in experiment [6] (H69AR cells + 2 uM doxorubicin) is 8.76% (inactive). The values for the inhibition in experiment [7] and in experiment [8] were -3.03% (inactive) and -2.1% (inactive), respectively.

In the case of `O=C(OCC(=O)c1c[nH]c2ccccc12)C1=COCCO1`, the viability in experiment [1] is 96%; in experiment [3], 96% (inactive); in experiment [4], 100% (inactive); in experiment [5], 97.5% (inactive); in experiment [6] (setting [9]), 100%; in experiment [6] (setting [10]) it was 97.5%. The Her2 level in experiment [2] is 76.5% (inactive). Further, in experiment [6] (H69AR cells + 2 uM doxorubicin), the differential viability (reversal) was -2.48% (inactive). Moreover, the inhibition was -6.62% (inactive) in experiment [7] and 6.17% (inactive) in experiment [8].

Consider `C=CCOc1ccc(/C(O)=C2\C(=O)C(=O)N(CCOC)C2c2cccnc2)cc1` (stereo not given), for which the viability in experiment [1] was 99%; in experiment [3], 99% (inactive); in experiment [4], 107% (inactive); in experiment [5], 103% (inactive); in experiment [6] (setting [9]), 88.4%; in experiment [6] (setting [10]) it was 103%. Also, the Her2 level in experiment [2] is 94.5% (inactive). Also, in experiment [6] (H69AR cells + 2 uM doxorubicin), the differential viability (reversal) is 14.8% (inactive). Also, the inhibition in experiment [7] was -6.89% (inactive); in experiment [8], 1.17% (inactive).

For the molecule `Cn1c(SCC(N)=O)nnc1C1CCN(C(=O)NCc2ccccc2)CC1`, the viability is 88% in experiment [1]; 88% (inactive) in experiment [3]; 93.6% (inactive) in experiment [4]; 88.3% (inactive) in experiment [5]; 87.8% in experiment [6] (setting [9]); 88.3% in experiment [6] (setting [10]). For the same molecule, the Her2 level in experiment [2] is 103% (inactive). Also, the differential viability (reversal) in experiment [6] (H69AR cells + 2 uM doxorubicin) is 0.425% (inactive). The inhibition in experiment [7] was -3.55% (inactive); in experiment [8], -9.5% (inactive).

With `COC(=O)c1cc(OC)c(OC)cc1NC(=O)CCC1CCCC1`, the viability in experiment [1] was 103%; in experiment [3], 103% (inactive); in experiment [4], 88.8% (inactive); in experiment [5], 102% (inactive); in experiment [6] (setting [9]), 106%; in experiment [6] (setting [10]), 102%. The Her2 level in experiment [2] is 95% (inactive). Further, the differential viability (reversal) in experiment [6] (H69AR cells + 2 uM doxorubicin) is -3.46% (inactive). Also, the inhibition was 0.39% (inactive) in experiment [7] and 9.05% (inactive) in experiment [8].

Regarding `CCOC(=O)Nc1c(C(=O)OC)[nH]c2cccc(OC)c12`, the viability in experiment [1] is 76%; in experiment [3], 76% (inactive); in experiment [4], 106% (inactive); in experiment [5], 104% (inactive); in experiment [6] (setting [9]) it was 91%; in experiment [6] (setting [10]), 104%. Moreover, the Her2 level in experiment [2] is 112% (inactive). In addition, the differential viability (reversal) in experiment [6] (H69AR cells + 2 uM doxorubicin) was 13% (inactive). The inhibition was 3.03% (inactive) in experiment [7] and 9.52% (inactive) in experiment [8].

Consider `Cc1cc(C(F)(F)F)nn1Cc1ccc(C(=O)NCc2ccco2)o1`, for which the viability in experiment [1] is 97%; in experiment [3], 97% (inactive); in experiment [4] it was 95.3% (inactive); in experiment [5], 89.9% (inactive); in experiment [6] (setting [9]), 89.5%; in experiment [6] (setting [10]), 89.9%. Also, the Her2 level in experiment [2] was 105% (inactive). In experiment [6] (H69AR cells + 2 uM doxorubicin), the differential viability (reversal) was 0.38% (inactive). In addition, the inhibition in experiment [7] is -0.53% (inactive); in experiment [8] it was 0.82% (inactive).

As to `CSC1=C(C#N)C(c2ccc(Cl)cc2)C2=C(CC(C)(C)CC2=O)N1` (stereo not given), the viability in experiment [1] was 102%; in experiment [3], 102% (inactive); in experiment [4], 72.1% (inactive); in experiment [5] it was 66% (inactive); in experiment [6] (setting [9]) it was 33.6%; in experiment [6] (setting [10]), 66%. The Her2 level in experiment [2] is 95% (inactive). Besides, the differential viability (reversal) in experiment [6] (H69AR cells + 2 uM doxorubicin) is 32.4% (inactive). The inhibition in experiment [7] was -3.92% (inactive); in experiment [8] it was -1.48% (inactive).

For `CC(=O)Nc1cccc(NC(=O)c2oc3ccccc3c2C)c1`, the viability is 81.5% in experiment [1]; 81.5% (inactive) in experiment [3]; 76.8% (inactive) in experiment [4]; 68.9% (inactive) in experiment [5]; 81.3% in experiment [6] (setting [9]); 68.9% in experiment [6] (setting [10]). In addition, in experiment [2], the Her2 level is 92.5% (inactive). Besides, in experiment [6] (H69AR cells + 2 uM doxorubicin), the differential viability (reversal) was -12.4% (inactive). The inhibition in experiment [7] is -4.8% (inactive); in experiment [8], -1.43% (inactive).

Regarding `COc1cccc(CNC(=O)C2CCN(S(=O)(=O)c3ccc(F)cc3)CC2)c1`, the viability in experiment [1] is 128%; in experiment [3], 128% (inactive); in experiment [4], 95.1% (inactive); in experiment [5], 97.5% (inactive); in experiment [6] (setting [9]), 105%; in experiment [6] (setting [10]), 97.5%. Moreover, the Her2 level in experiment [2] was 98.5% (inactive). Moreover, the differential viability (reversal) in experiment [6] (H69AR cells + 2 uM doxorubicin) is -7.57% (inactive). Further, the results for the inhibition in experiment [7] and in experiment [8] were -2.37% (inactive) and 0.48% (inactive), respectively.

Take `O=C(CN1C(=O)CC(c2ccco2)Sc2ccccc21)Nc1ccccc1F` (stereo not given): the viability is 82.5% in experiment [1]; 82.5% (inactive) in experiment [3]; 72.2% (inactive) in experiment [4]; 84.3% (inactive) in experiment [5]; 80.6% in experiment [6] (setting [9]); 84.3% in experiment [6] (setting [10]). In addition, the Her2 level in experiment [2] was 82% (inactive). Also, the differential viability (reversal) in experiment [6] (H69AR cells + 2 uM doxorubicin) is 3.75% (inactive). The inhibition in experiment [7] was 0% (inactive); in experiment [8], -0.83% (inactive).

As to `O=C(CSCCSCC(=O)c1ccco1)c1ccco1`, the viability was 83.5% in experiment [1]; 83.5% (inactive) in experiment [3]; 77.3% (inactive) in experiment [4]; 101% (inactive) in experiment [5]; 90% in experiment [6] (setting [9]); 101% in experiment [6] (setting [10]). Also, in experiment [2], the Her2 level is 96% (inactive). Moreover, the differential viability (reversal) in experiment [6] (H69AR cells + 2 uM doxorubicin) was 11.3% (inactive). In addition, the inhibition is 0.13% (inactive) in experiment [7] and 8.85% (inactive) in experiment [8].

Consider `Cn1cccc1Cc1nnc(SCC(=O)Nc2ccccc2F)n1-c1ccc(F)cc1`, for which the viability was 87.5% in experiment [1]; 87.5% (inactive) in experiment [3]; 103% (inactive) in experiment [4]; 98.2% (inactive) in experiment [5]; 101% in experiment [6] (setting [9]); 98.2% in experiment [6] (setting [10]). For the same molecule, the Her2 level in experiment [2] was 99.5% (inactive). Further, the differential viability (reversal) in experiment [6] (H69AR cells + 2 uM doxorubicin) was -2.87% (inactive). Besides, the inhibition in experiment [7] is -1.28% (inactive); in experiment [8], -6.5% (inactive).
